Our source for the Activity values is ChEMBL document CHEMBL4049418, “6-OH-Phenanthroquinolizidine Alkaloid and Its Derivatives Exert Potent Anticancer Activity by Delaying S Phase Progression” (J Med Chem, 2017).

The structures appear in SMILES notation. Active and inactive are the calls of the source. No cut-off for these calls is given here.

Experiment [1] has as its system Bel-7402. Kind of experiment: Induction of apoptosis in human Bel7402 cells assessed as early apoptotic cells at 10 nM after 72 hrs by Annexin V/propidium iodide staining based flow cytometric analysis (reference value: 3.66%). The class given is functional. An outline of the steps: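 BEL-7402 cells (3 × 10⁵ per well, 6-well plates) exposed for 72 h. Harvested, PBS-washed, resuspended in cold binding buffer with annexin V–FITC and PI, and stained 15 min in the dark at room temperature. Early apoptotic, late apoptotic and necrotic fractions quantified by flow cytometry.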

In experiment [2] the test system is Bel-7402. Kind of experiment: Induction of necrosis in human Bel7402 cells after 72 hrs by trypan blue exclusion assay. The class given is functional, cell-based. The procedure, abridged:
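BEL-7402 cells seeded at 5 × 10⁴ per well, exposed to compounds 72 h; trypsinized, stained with 0.4% Trypan blue (9:1 dilution) for 3 min; unstained (viable) and stained (necrotic) cells counted separately on a hemocytometer.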

Experiment [3] has as its system KB. Put plainly: Cell cycle arrest in human KB cells assessed as delay in progression of S-phase to G2-phase at 10 nM pre-treated with aphidicolin for 16 hrs followed by compound addition measured up to 12 hrs by propidium iodide staining-based flow cytometric method. It is filed as functional. The procedure, abridged:
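Exponentially growing cells synchronized in early S phase with 0.2 μg/mL aphidicolin for 16 h. Cells released into fresh medium with or without compound for set times. Ethanol-fixed, stained with PI/RNase, and cell cycle distribution read by flow cytometry. Representative of three independent experiments.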

Take `COc1cc2c3c(c4ccc(O)cc4c2cc1OC)CN1CCCC[C@@H]1C3`: the results for the Activity in experiment [1] and in experiment [2] were 3.93% and “Dose-dependent effect”, respectively. Further, the result in experiment [3] was Active.
